Results as given in ChEMBL document CHEMBL2086326, “Biological activity evaluation and structure-activity relationships analysis of ferulic acid and caffeic acid derivatives for anticancer” (Bioorg Med Chem Lett, 2012).

Experiments:
Assay type in all cases: functional, cell-based
A549 = test: Cytotoxicity against human A549 cells after 72 hrs by alamar blue assay; conditions: A549, 72 h
Procedure, shortened: (§1)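 Cells seeded at 800–1000 per well (20–25 cells/µL) and left overnight to attach. Compounds were diluted serially from 10 mM DMSO stocks and tested at 8 final concentrations, 50 to 0.39 µM, in triplicate for 72 h. Vehicle control was 0.5% DMSO. Alamar blue was added to 10% final and fluorescence read after 4 h (ex 530, em 560 nm). Viability was expressed as percent of vehicle, and IC50 taken as 50% kill versus control.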

NCI-H157 = test: Cytotoxicity against human NCI-H157 cells after 72 hrs by alamar blue assay; conditions: NCI-H157, 72 h; procedure, shortened: as §1
NCI-H460 = test: Cytotoxicity against human H460 cells after 72 hrs by alamar blue assay; conditions: NCI-H460, 72 h; procedure, shortened: as §1
NCI-H1792 = test: Cytotoxicity against human NCI-H1792 cells after 72 hrs by alamar blue assay; conditions: NCI-H1792, 72 h; procedure, shortened: as §1
[1] = Cytotoxicity against human H266 cells after 72 hrs by alamar blue assay; conditions: H266, 72 h; procedure, shortened: as §1
HOP-62 = test: Cytotoxicity against human HOP62 cells after 72 hrs by alamar blue assay; conditions: HOP-62, 72 h; procedure, shortened: as §1
NCI-H1299 = test: Cytotoxicity against human NCI-H1299 cells after 72 hrs by alamar blue assay; conditions: NCI-H1299, 72 h; procedure, shortened: as §1
[2] = Cytotoxicity against human 292G cells after 72 hrs by alamar blue assay; procedure, shortened: as §1
Calu-1 = test: Cytotoxicity against human Calu1 cells after 72 hrs by alamar blue assay; conditions: Calu-1, 72 h; procedure, shortened: as §1
LOX IMVI = test: Cytotoxicity against human LOXIMVI cells after 72 hrs by alamar blue assay; procedure, shortened: as §1
M14 = test: Cytotoxicity against human M14 cells after 72 hrs by alamar blue assay; conditions: M14, 72 h; procedure, shortened: as §1
HeLa = test: Cytotoxicity against human HeLa cells after 72 hrs by alamar blue assay; procedure, shortened: as §1
[3] = Cytotoxicity against human M4E cells after 72 hrs by alamar blue assay; procedure, shortened: as §1
[4] = Cytotoxicity against human SKBR cells after 72 hrs by alamar blue assay; procedure, shortened: as §1

Compound	IC50 (A549) [µM]	IC50 (NCI-H157) [µM]	IC50 (NCI-H460) [µM]	IC50 (NCI-H1792) [µM]	IC50 [1] [µM]	IC50 (HOP-62) [µM]	IC50 (NCI-H1299) [µM]	IC50 [2] [µM]	IC50 (Calu-1) [µM]	IC50 (LOX IMVI) [µM]	IC50 (M14) [µM]	IC50 (HeLa) [µM]	IC50 [3] [µM]	IC50 [4] [µM]
COc1cc(/C=C/C(=O)OCCCCCO[N+](=O)[O-])ccc1O	6.39	13.4	12.3	13	21.2	12.5	20.8	24.9	26.3	> 50	24.5	13.4	21.8	8.06
CCCCCOC(=O)/C=C/c1ccc(O)c(O)c1	5.75	2.28	1.91	6.35	7.24	5.11	4.69	7.73	8.57	3.38	7.48	2.02	6.8	2.96
COC(=O)/C=C/c1ccc(O)c(O)c1 [METHYLCAFFEATE]	7.54	6.25	14.8	6.09	> 50	3.86	3.53	3.11	5.5	21.8	8.86	3.77	8.89	5.15
COc1cc(/C=C/C(=O)OCc2c(-c3ccccc3)no[n+]2[O-])ccc1O	2.06	4.53	7.03	11.1	13.4	8.66	12.9	16.5	22.9	13.8	14	7.82	3.37	4.98
O=C(/C=C/c1ccc(OCCCCO[N+](=O)[O-])c(O)c1)OCCCCO[N+](=O)[O-]	0.41	> 50	> 50	> 50	> 50	> 50	> 50	> 50	> 50	> 50	> 50	3.93	> 50	3.23
O=C(/C=C/c1ccc(O)c(O)c1)OCc1c(-c2ccccc2)no[n+]1[O-]	2.71	> 50	2.54	3.78	14.2	6.12	> 50	9.17	7.68	13.3	12.5	1.23	12.9	0.7
CC(C)OC(=O)/C=C/c1ccc(O)c(O)c1	> 50	11	10.5	> 50	> 50	> 50	30.8	> 50	> 50	> 50	> 50	9.65	> 50	31.5
O=C(/C=C/c1ccc(OCCCCCO[N+](=O)[O-])c(O)c1)OCCCCCO[N+](=O)[O-]	0.45	> 50	> 50	> 50	> 50	> 50	> 50	> 50	> 50	7.23	> 50	5.73	> 50	2.71
CCOC(=O)/C=C/c1ccc(O)c(OC)c1 [ETHYL FERULATE]	12.5	32.3	29.1	25.6	28.1	26.8	36.8	32	> 50	> 50	> 50	2.13	33.4	24.9
COC(=O)/C=C/c1ccc(O)c(OC)c1	> 50	> 50	> 50	> 50	> 50	> 50	> 50	> 50	> 50	> 50	> 50	5.55	> 50	> 50
CC(C)COC(=O)/C=C/c1ccc(O)c(O)c1	13.6	8.55	16	> 50	> 50	> 50	37.7	37.5	> 50	> 50	> 50	4.7	36.8	16.2
COc1cc(/C=C/C(=O)OCCC(C)C)ccc1O [ISOPENTYL FERULATE]	43.6	40.2	45	37.7	48.1	31.2	31.5	48.4	32.2	48.4	45.8	> 50	30.5	41.5
O=C(/C=C/c1ccc(O)c(O)c1)OCCCO[N+](=O)[O-]	10.8	4.34	3.31	18.1	> 50	10	8.03	13.5	10.7	18.9	24.8	3.11	20	5.77
COc1cc(/C=C/C(=O)OCc2ccc(OCc3c(-c4ccccc4)no[n+]3[O-])cc2)ccc1O	17.2	> 50	44.2	> 50	> 50	> 50	> 50	> 50	> 50	> 50	> 50	> 50	> 50	11.7
CCCOC(=O)/C=C/c1ccc(O)c(OC)c1	15.6	15.2	25.2	34.1	20.4	22.4	40.3	35.9	48.9	15.2	28.1	5.62	18.5	24.5
COc1cc(/C=C/C(=O)OC/C=C/CO[N+](=O)[O-])ccc1O	5.95	4.29	4.98	4.86	9.79	5.13	2.34	21.9	2.48	2.36	3.89	1	9.38	6.53
COc1cc(/C=C/C(=O)OC(C)C)ccc1O	> 50	> 50	> 50	> 50	> 50	> 50	> 50	> 50	> 50	> 50	> 50	31.1	> 50	> 50
CCCCOC(=O)/C=C/c1ccc(O)c(O)c1 [BUTYL CAFFEATE]	3.51	2.62	5.62	5.75	11.3	5.59	5.81	6.46	11.7	9.54	11.1	0.59	8.66	2.17
CC(C)CCOC(=O)/C=C/c1ccc(O)c(O)c1	8.76	8.25	16.5	31.9	33.8	15.7	17.9	27.6	20.2	8.03	30.6	9.39	29.1	13.1
COc1cc(/C=C/C(=O)OCCCCCO[N+](=O)[O-])ccc1OCCCCCO[N+](=O)[O-]	> 50	> 50	> 50	> 50	> 50	> 50	> 50	> 50	> 50	> 50	> 50	> 50	> 50	> 50
COc1cc(/C=C/C(=O)OCCOCCOc2no[n+]([O-])c2S(=O)(=O)c2ccccc2)ccc1O	0.41	0.44	0.43	1.07	0.42	0.48	0.49	2.88	0.45	0.42	0.41	0.43	1.12	0.41
O=C(/C=C/c1ccc(OCCCO[N+](=O)[O-])c(O)c1)OCCCO[N+](=O)[O-]	0.69	5.71	9.58	6.61	> 50	10	> 50	4.98	12.5	6.94	8.96	> 50	14.1	4.81
